Screens: PubChem, several laboratories
This is one part of a sample in which hits are shown more often than they occur.
697 NFkB inh: lowers PMA/ionomycin-induced NF-kB signal in 697 B cells | 697 B-cell NF-kB luciferase reporter, 16 h | inhibition, % at 4 µM | actives 0.33% (n = 330,000) | AID 435022; in the data active means inhibition above about 35%
Jurkat NFkB inh: lowers PMA/ionomycin-induced NF-kB signal in Jurkat cells. inhibition, % at 4 µM. PMA/ionomycin-induced NF-kB luciferase reporter, luminescence. actives 0.53% (n = 330,000); in the data active means inhibition above about 50%
CHOP inh: CHOP inhibition in unfolded protein response. CHO-K1 CHOP-promoter luciferase, tunicamycin-induced, 15-18 h. inhibition, % at 10 µM. actives 3.8% (n = 220,000);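 active means compounds that reduced the stress-induced luciferase reporter signal by more than about 70% of percent inhibition, limit read from the data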;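 further: 0% = tunicamycin plus vehicle and 100% = wells without tunicamycin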
UPR CHOP act: activators of apoptotic arm of unfolded protein response (CHOP); CHO-CHOP luciferase reporter, UPR activation, luminescence; percent of tunicamycin response over DMSO baseline; activation, % at 10 µM; actives 0.34% (n = 330,000);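 active means at 10 µM dose, activation of 40% or more, normalized to positive control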;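 further: 100% = tunicamycin at 10 µg/mL and 0% = DMSO alone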
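System: CHO-CHOP luciferase reporter cell line; amount: 500 cells/well; buffer or medium: F12 medium containing 10% fetal bovine serum; incubation: 6 h compound exposure at 37 °C after overnight seeding; measured by: luciferase luminescence after 10 min with Steady-Glo reagent; evaluation: % reporter activation, DMSO baseline versus tunicamycin full activation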
XBP1 UPR activ: activators of adaptive arm of unfolded protein response (XBP1) | CHO-XBP1 luciferase reporter, IRE1-XBP1 UPR activation, luminescence; percent of tunicamycin response, DMSO as zero | actives 0.33% (n = 330,000) | activation, % at 20 µM;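 active means versus positive control, 20 µM dose yields 30% or more activation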;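 further: 100% = tunicamycin at 10 µg/mL and 0% = DMSO only wells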
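Material – CHO cell line with stable XBP1 luciferase reporter · Buffer or medium – F12 plus 10% FBS · Compound – single point, 20 µM final compound, 1% DMSO · Schedule – 16-18 h cell attachment at 37 °C, then 6 h compound exposure · Signal – Steady-Glo luminescence read · Benchmarks – high control tunicamycin 10 µg/mL final, low control DMSO vehicle only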
* = called active by the depositor; . = no result given.

SMILES	697 NFkB inh	Jurkat NFkB inh	CHOP inh	UPR CHOP act	XBP1 UPR activ
Nc1cccc2c1C(=O)N(C(=O)/C=C/c1cccc(Br)c1)C2=O	.	.	-3.1	.	.
COc1ccccc1-c1nnc(SCC(=O)NCc2c(C)c(Cl)cc(C(C)C)c2O)o1	-9.9	5.2	74.8*	0.0	-7.5
NS(=O)(=O)c1ccc(CCNC(=O)CCCCCn2c(=S)[nH]c3ccc(Br)cc3c2=O)cc1	-6.1	2.6	5.2	1.7	-6.7
CCCCCn1c(N2CCN(c3cccc(Cl)c3)CC2)nc2c1c(=O)[nH]c(=O)n2C	-31.0	1.6	86.6*	-2.5	14.2
Cc1ccc(-n2nnnc2SC(C(=O)c2c[nH]c3ccccc23)c2ccccc2)cc1 (stereo not given)	7.9	7.0	71.6*	2.0	-1.8
O=C(Nc1ccc(Cl)c([N+](=O)[O-])c1)C(Sc1ccccc1)c1ccccc1 (stereo not given)	12.7	7.0	83.5*	5.2	1.8
CCN1C(=O)[C@@H]2[C@@H](c3ccc(-c4ccc(C(C)=O)cc4)cc3)N3CCCC[C@@]3(C(=O)OC)[C@@H]2C1=O	-18.0	-2.9	.	-1.9	-2.6
CCS/C(N)=N/N=C/c1cc(C)ccc1O	-56.8	-56.9	-6.7	8.3	0.1
C/C(=N\Nc1nc(C)cc(=O)[nH]1)C1CC1	-26.6	-1.3	8.3	-2.0	2.5
CCc1ccccc1NC(=O)c1cc(-c2cccc(O)c2)on1	-29.8	-38.4	55.4	3.3	-0.5
O=C(NC(Cc1c[nH]c2ccccc12)C(=O)N/N=C/c1cccc2ccccc12)c1cccs1 (stereo not given)	7.9	-6.7	42.9	-0.6	0.4
COc1ccccc1N1CCN(C(=O)c2ccc(Cn3c(=O)[nH]c4ccsc4c3=O)cc2)CC1	-12.0	4.6	15.3	1.0	-1.5
C=CCN1C(=O)N(CC=C)c2cccc3cccc1c23	-7.3	8.6	.	-0.9	-0.1
Cc1nnc(SCc2cc(=O)[nH]c(/N=C(\N)Nc3ccccc3Sc3ccccc3)n2)s1	-24.7	-4.2	21.7	0.0	0.3
Cc1cnc(C(=O)OCC(=O)NC(=O)NC(C)C)cn1	2.6	-1.1	77.3*	-1.2	0.3
COc1cccc(Oc2cn[nH]c2-c2ccc(OC)cc2O)c1	6.6	4.4	83.7*	0.1	2.2
Oc1c(C(c2ccco2)N2CCN(C(c3ccccc3)c3ccccc3)CC2)sc2ncnn12 (stereo not given)	-17.9	-0.1	95.4*	3.4	-3.2
Cc1ccc(N2CCN(c3ccc(C)cc3)C2c2ccncc2)cc1	-0.1	15.6	77.0*	-1.1	-3.2
N#CCCN(C(=O)COC(=O)COc1ccccc1Cc1ccccc1)c1ccccc1	13.8	-1.7	.	-0.7	-2.4
Cc1cc(C)c(NC(=O)/C(=C/c2ccccc2)c2ccccc2)c(C)c1	.	.	38.0	.	.
O=C(Cc1cccc2ccccc12)N/N=C/c1ccc(F)cc1	15.1	20.5	74.2*	0.0	-3.6
CCOc1nc(Nc2ccc(OC)c(Cl)c2)nc(OCC)n1	5.0	3.0	83.0*	-1.8	-0.5
CC1CC(C)CN(c2ccc(-n3cnnn3)cc2[N+](=O)[O-])C1 (stereo not given)	10.0	4.3	74.3*	-0.5	0.1
Oc1nc(Nc2ccc(Cl)cc2Cl)sc1/C=C1\C=Nc2ccccc21	-2.6	-0.1	73.2*	0.3	0.1
O=C(/C=C/c1ccccc1)NCCSc1ccc(Cl)cc1	2.1	9.2	77.4*	-3.9	-1.8
SMILES	697 NFkB inh	Jurkat NFkB inh	CHOP inh	UPR CHOP act	XBP1 UPR activ
O=C(CCCCCNc1nc(=S)[nH]c2ccccc12)NCc1ccccc1Cl	15.2	-18.3	33.9	-1.4	-3.5
O=C(CSc1nnc2ccccn12)Nc1cccc(-c2nc3ccccc3s2)c1	-129.2	-39.2	93.2*	1.9	1.9
O=C(NNc1c2ccccc2nc2ccccc12)c1cccc(O)c1	7.0	-17.3	17.0	0.4	0.3
CC(C)(C)c1ccc(NC(=O)Cn2cnc3cc([N+](=O)[O-])ccc3c2=O)cc1	-2.2	-7.9	91.4*	4.1	-4.1
O=C(CSC1=N/C(=C/c2ccc(Cl)c(Cl)c2)C(=O)N1c1ccccc1F)NC1CC1	1.2	-6.7	-17.4	2.9	-2.1
COc1cccc(S(=O)(=O)Nc2ccc(C(=O)Nc3ccncc3)cc2)c1	-18.8	-11.8	26.2	-1.5	-1.9
COC(=O)C(Cc1ccccc1)NC(=O)CCNC(=O)c1ccc(Br)cc1 (stereo not given)	-4.2	-8.8	.	-0.7	-7.9
O=C(CCc1ccccc1)NC(=S)Nc1cccc(Br)c1	-10.8	3.9	71.8*	8.2	1.4
CC(C)(C)NC(=O)C(c1ccsc1)N(CCc1ccccc1)C(=O)Cn1nnc2ccccc21 (stereo not given)	8.7	4.2	95.0*	2.6	9.9
